Experimental data pooled from the literature.
Protocols differ between the studies behind these lines.
Read-out: metabolic stability
Host: human

SMILES	sample	concentration	pH	setting	half-life [min]
CCCN(CCC)CCNc1ccc2c(=O)c3c([nH]c2c1)CCCC3	liver microsomes	1 µM	pH 7.4	–	> 60
Cc1c(C)n(Cc2cccc(OC(C)(C)C(=O)O)c2)c2ccc(C(=O)N[C@@H](C)c3ccc(C(C)(C)C)cc3)cc12	liver microsomes	–	–	–	> 60
C=CCn1c(=O)c2cnc(Nc3ccc(N4CCN(C)CC4)cc3)nc2n1-c1ccc2c(n1)[C@@](O)(CC)CC2	hepatocytes	–	–	–	93
Cc1cccc(CNC(=O)c2cn(CCNC(=O)c3ccccc3Sc3c([N+](=O)[O-])ncn3C)c3cc4c(cc3c2=O)OCO4)n1	blood	1 µM	–	whole blood	509
O=C(O)Cc1ccccc1Nc1c(Cl)cccc1Cl	liver microsomes	1 µM	–	–	12
O=c1c2c([nH]c3cc(Oc4ccc(OC(F)(F)F)cc4)ccc13)CCCC2	liver microsomes	1 µM	pH 7.4	–	26.8
CONC(=O)c1cccc2c1cc(C)n2-c1nc2c(c(NCc3ccccc3)n1)CCCN2	liver microsomes	1 µM	pH 7.4	–	13.3
O=c1c2c([nH]c3ccc(Oc4ccc(OC(F)(F)F)cc4)cc13)CCCC2	liver microsomes	1 µM	pH 7.4	–	25.1
CN(C)CC(=O)OCc1cc2[nH]c(=S)n(Cc3cccnc3)c(=O)c2cc1Cl	liver microsomes	1 µM	pH 7.4	–	< 5
O=c1c2c([nH]c3cc(Oc4ccc(OC(F)(F)F)cc4)c(F)cc13)CCCC2	liver microsomes	1 µM	pH 7.4	–	19.1
O=C1c2ccccc2C(=O)N1CCCN1CCN(C(c2ccc(F)cc2)c2ccc(F)cc2)CC1	liver microsomes	100 ng/mL	–	–	10.2
CC(C)NCC(O)COc1cccc2ccccc12 (racemic)	liver microsomes	2 µM	pH 7.4	–	68.2
CCCN(CCC)CCCOc1ccc2c(=O)c3c([nH]c2c1)CCCC3	liver microsomes	1 µM	pH 7.4	–	37.3
Cc1ccc2[nH]c(=S)n(Cc3cccnc3)c(=O)c2c1	liver microsomes	1 µM	pH 7.4	–	10.6
O=C(O)Cc1ccccc1Nc1c(Cl)cccc1Cl	liver microsomes	2 µM	pH 7.4	–	8.3
CN1CCC(Oc2ccc3c(=O)c4c(F)cc(Cl)cc4[nH]c3c2)CC1	liver microsomes	1 µM	pH 7.4	–	55.7
COCC(=O)OCc1cc2[nH]c(=S)n(Cc3cccnc3)c(=O)c2cc1Cl	liver microsomes	1 µM	pH 7.4	–	< 5
CN(C)CCOc1ccc2c(=O)c3c([nH]c2c1)CCCC3	liver microsomes	1 µM	pH 7.4	–	> 60
c1ccc(Oc2ccc(Nc3c4c(nc5ccccc35)CCC4)cc2)cc1	liver microsomes	0.5 µM	–	–	57
Cc1[nH]c(C)c(S(=O)(=O)Nc2ccc(C(F)(F)F)c(Cl)c2Cl)c1C(=O)N1CCC(F)(F)C1	liver microsomes	–	–	–	94
O=c1c2cc(Cl)ccc2[nH]c(=S)n1Cc1cccnc1	liver microsomes	1 µM	pH 7.4	–	> 186
CCN(CC)CCNC(=O)c1c(C)[nH]c(/C=C2\C(=O)Nc3ccc(F)cc32)c1C	liver microsomes	1 µM	pH 7.4	–	1630
O=c1c2c([nH]c3ccc(F)c(Oc4ccc(OC(F)(F)F)cc4)c13)CCCC2	liver microsomes	1 µM	pH 7.4	–	14.9
Cc1ncsc1-c1ccc([C@H](CC(=O)N2CC3(C2)CN(c2ccc(C#Cc4ccc(C(=O)N5CCC(n6cc(-c7ccc8c(c7)CCN8C(=O)Cc7cccc(OC(F)(F)F)c7)c7c(N)ncnc76)CC5)cc4)cn2)C3)NC(=O)[C@@H]2C[C@@H](O)CN2C(=O)[C@@H](NC(=O)C2(F)CC2)C(C)(C)C)cc1	hepatocytes	1 µM	–	–	> 120
CCCCCCCCCCCCCCCC(=O)NCCOC(=O)C[C@@H](CN)CC(C)C	liver microsomes	1 µM	pH 7.4	–	60.3
Cc1[nH]c(C)c(S(=O)(=O)Nc2ccc(C(F)(F)F)c(Cl)c2)c1C(=O)N1CCC(F)(F)C1	liver microsomes	–	–	–	10.2
OCc1ccc(-c2nn(Cc3ccccc3)c3ccccc23)o1	liver microsomes	–	–	–	7
